Columns and labels:
Cavia porcellus [1] = species on record: Cavia porcellus; assay: Effective concentration required in vitro for heart stimulation (right atrium) in guinea pig; format: functional; settings: Cardiac atrium
Outline: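 Isolated right atrium of male Hartley guinea pigs, 25 °C Krebs-Henseleit gassed 95% O2–5% CO2, 0.5 g tension; cumulative concentrations; beating rate via cardiometer triggered by isometric contraction. EC15 = concentration raising rate 15% above unstimulated; 3–5 experiments.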

[2] = target: cyclic AMP phosphodiesterase (guinea pig); assay: Inhibition of cyclic AMP-phosphodiesterase ( PDE) in the supernatant of tracheal muscle homogenate
Cavia porcellus [3] = species on record: Cavia porcellus; assay: Effective concentration required in vitro for tracheal muscle (from male Hartley guinea pigs) relaxation; format: functional; settings: Trachea
Outline: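 Tracheal ring chains from male Hartley guinea pigs (300–500 g), 37 °C Krebs-Henseleit pH 7.4, 95% O2–5% CO2, 0.5 g tension, spontaneous tone; cumulative compound addition, isotonic recording.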

[4] = Bronchoselectivity expressed as ratio of stimulatory activity in the right atrium (EC15) to relaxant activity in the tracheal muscle (EC50); format: functional, Cardiac atrium
Adenosine receptor A1 = target: T1, Adenosine receptor A1 (Cavia porcellus, UniProt P47745); assay: Binding affinity against adenosine A1 receptor of cerebral cortex using [3H]CPX as a radioligand; format: tissue-based
T1 sequence (P47745 whole entry): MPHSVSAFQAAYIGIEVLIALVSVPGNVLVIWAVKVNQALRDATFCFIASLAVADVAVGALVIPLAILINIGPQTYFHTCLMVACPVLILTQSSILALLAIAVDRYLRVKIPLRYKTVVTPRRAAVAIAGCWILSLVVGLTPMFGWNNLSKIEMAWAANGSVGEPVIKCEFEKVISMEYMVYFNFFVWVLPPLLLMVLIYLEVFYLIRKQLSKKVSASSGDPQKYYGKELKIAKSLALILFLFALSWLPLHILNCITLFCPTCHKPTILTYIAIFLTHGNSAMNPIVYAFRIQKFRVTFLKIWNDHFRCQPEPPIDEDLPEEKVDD

[5] = target: Adenosine A2 receptor (guinea pig); assay: Binding affinity against adenosine A2 receptor of striatal membrane using [3H]CGS-21680 as a radioligand
Cavia porcellus [6] = assay: Positive chronotropic effect, 15% increase in heart rate of male Hartley guinea pigs on intraduodenal administration (mean of 3-5 animals); format: functional
Outline: (§1)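 Urethane-anesthetized (1.5 g/kg ip), ventilated male Hartley guinea pigs; compound suspended in 0.5% carboxymethylcellulose given intraduodenally 5 min before iv acetylcholine 40 μg/kg (jugular, every 15 min, after three stable responses); Konzett–Rossler overflow bronchospasm and carotid-pulse heart rate followed 110 min.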

[7] = Bronchoselectivity, ratio of positive chronotropic action (ED15) to bronchodilator action (ED50); format: functional
Cavia porcellus [8] = assay: Bronchodilatory effect, 50% inhibition of spasmogen-induced response in male Hartley guinea pigs on intraduodenal administration; format: functional; outline: as §1

Compound: CCCn1c(=O)n(CCC#N)c(=O)c2[nH]cnc21
- EC15 (Cavia porcellus [1]): 4.3 µM
- Ki [2]: 40.8 µM
- EC50 (Cavia porcellus [3]): 1.7 µM
- Selectivity [4]: 2.5
- Ki (Adenosine receptor A1): 15.9 µM
- Ki [5]: 162 µM

Compound: CCCn1c(=O)n(C)c(=O)c2c1ncn2CCO
- EC15 (Cavia porcellus [1]): > 100 µM
- Ki [2]: 28.7 µM
- EC50 (Cavia porcellus [3]): 31.8 µM
- Selectivity [4]: 3.1
- Ki (Adenosine receptor A1): 41.4 µM
- Ki [5]: > 200 µM

Compound: CCCn1c(=O)[nH]c(=O)c2nc[nH]c21 [ENPROFYLLINE]
- EC15 (Cavia porcellus [1]): 18.3 µM
- ED15 (Cavia porcellus [6]): 95.1 mg/kg

Compound: CCCn1c(=O)n(C)c(=O)c2c1ncn2CCCO
- EC15 (Cavia porcellus [1]): > 100 µM
- Ki [2]: 26.2 µM
- EC50 (Cavia porcellus [3]): 22.6 µM
- Selectivity [4]: 4.4
- Ki (Adenosine receptor A1): 112 µM
- Ki [5]: > 200 µM

Compound: CCCn1c(=O)n(CCCN(C)C)c(=O)c2[nH]cnc21
- EC15 (Cavia porcellus [1]): > 100 µM
- Ki [2]: 92 µM
- EC50 (Cavia porcellus [3]): 20.5 µM
- Selectivity [4]: 4.9
- Ki (Adenosine receptor A1): 43.2 µM
- Ki [5]: > 200 µM

Compound: CCCn1c(=O)n(CC(C)=O)c(=O)c2[nH]cnc21
- EC15 (Cavia porcellus [1]): 45.7 µM
- Ki [2]: 46.4 µM
- EC50 (Cavia porcellus [3]): 14.9 µM
- Selectivity [4]: 3.1
- Ki (Adenosine receptor A1): 11.4 µM
- Ki [5]: > 200 µM

Compound: CCCn1c(=O)n(C)c(=O)c2c1ncn2CC
- EC15 (Cavia porcellus [1]): > 100 µM

Compound: CCCn1cnc2c1c(=O)n(C)c(=O)n2CCC
- EC15 (Cavia porcellus [1]): > 100 µM
- EC50 (Cavia porcellus [3]): 5 µM
- ED15 (Cavia porcellus [6]): > 100 mg/kg
- Selectivity [7]: > 3.6
- ED50 (Cavia porcellus [8]): 27.5 mg/kg
- Selectivity [4]: 20
- Ki [5]: 43.8 µM

Compound: CCCn1c(=O)n(C)c(=O)c2c1ncn2CC#N
- EC15 (Cavia porcellus [1]): > 100 µM
- Ki [2]: 16.5 µM
- EC50 (Cavia porcellus [3]): 35.3 µM
- Selectivity [4]: 2.8
- Ki (Adenosine receptor A1): 6.6 µM
- Ki [5]: 12.8 µM

Compound: CCCn1c(=O)n(CCOC)c(=O)c2[nH]cnc21
- EC15 (Cavia porcellus [1]): 6.3 µM
- Ki [2]: 8.2 µM
- EC50 (Cavia porcellus [3]): 0.7 µM
- Selectivity [4]: 9
- Ki (Adenosine receptor A1): 2.5 µM
- Ki [5]: 21.6 µM

Compound: CCCn1c(=O)n(CC(N)=O)c(=O)c2[nH]cnc21
- EC15 (Cavia porcellus [1]): > 100 µM
- EC50 (Cavia porcellus [3]): > 100 µM
- Ki (Adenosine receptor A1): 39.7 µM

Compound: CCCn1c(=O)n(C)c(=O)c2c1ncn2CC(=O)O
- EC15 (Cavia porcellus [1]): > 100 µM
- EC50 (Cavia porcellus [3]): > 100 µM
- Ki (Adenosine receptor A1): > 200 µM

Compound: CC(=O)CCCCn1c(=O)c2c(ncn2C)n(C)c1=O [PENTOXIFYLLINE]
- EC15 (Cavia porcellus [1]): 52.4 µM
- EC50 (Cavia porcellus [3]): 28.3 µM
- ED15 (Cavia porcellus [6]): 39.4 mg/kg
- ED50 (Cavia porcellus [8]): 43 mg/kg
- Ki (Adenosine receptor A1): 180 µM

Compound: CCCn1c(=O)n(C)c(=O)c2c1ncn2CCC(=O)O
- EC15 (Cavia porcellus [1]): > 100 µM
- Ki [2]: > 200 µM
- EC50 (Cavia porcellus [3]): > 100 µM
- Selectivity [4]: 1
- Ki (Adenosine receptor A1): > 200 µM
- Ki [5]: > 200 µM

Compound: CCCn1c(=O)n(C)c(=O)c2c1ncn2CCC#N
- EC15 (Cavia porcellus [1]): > 100 µM
- Ki [2]: 46 µM
- EC50 (Cavia porcellus [3]): 27.6 µM
- Selectivity [4]: 3.6
- Ki (Adenosine receptor A1): 88.6 µM
- Ki [5]: > 200 µM

Compound: CCCn1c(=O)n(CCC(C)=O)c(=O)c2[nH]cnc21
- EC15 (Cavia porcellus [1]): 27 µM
- Ki [2]: 13 µM
- EC50 (Cavia porcellus [3]): 3.5 µM
- Selectivity [4]: 7.7
- Ki (Adenosine receptor A1): 11.2 µM
- Ki [5]: 144 µM

Compound: CCCn1c(=O)n(CCOCC)c(=O)c2[nH]cnc21
- EC15 (Cavia porcellus [1]): 25.3 µM
- Ki [2]: 22.3 µM
- EC50 (Cavia porcellus [3]): 0.07 µM
- ED15 (Cavia porcellus [6]): 20 mg/kg
- Selectivity [7]: 11.8
- ED50 (Cavia porcellus [8]): 1.7 mg/kg
- Selectivity [4]: 361
- Ki (Adenosine receptor A1): 1.9 µM
- Ki [5]: 12 µM

Compound: Cn1c(=O)c2nc[nH]c2n(C)c1=O.O [THEOPHYLLINE]
- EC15 (Cavia porcellus [1]): 62 µM
- ED15 (Cavia porcellus [6]): 20.2 mg/kg

Compound: CCCn1c(=O)n(C)c(=O)c2c1ncn2CCC(C)=O
- EC15 (Cavia porcellus [1]): > 100 µM
- Ki [2]: 32.8 µM
- EC50 (Cavia porcellus [3]): 12.2 µM
- Selectivity [4]: 8.2
- Ki (Adenosine receptor A1): 30 µM
- Ki [5]: > 200 µM

Compound: CCCn1c(=O)n(C)c(=O)c2c1ncn2CC(C)=O
- EC15 (Cavia porcellus [1]): 37.5 µM
- Ki [2]: 20.7 µM
- EC50 (Cavia porcellus [3]): 1.9 µM
- ED15 (Cavia porcellus [6]): 30 mg/kg
- Selectivity [7]: 20.1
- ED50 (Cavia porcellus [8]): 1.49 mg/kg
- Selectivity [4]: 19.7
- Ki (Adenosine receptor A1): 95.7 µM
- Ki [5]: > 200 µM

Compound: CCCn1c(=O)n(CC)c(=O)c2[nH]cnc21
- EC15 (Cavia porcellus [1]): 6.1 µM
- EC50 (Cavia porcellus [3]): 1.3 µM
- Selectivity [4]: 4.7
- Ki [5]: 3.9 µM

— ChEMBL document CHEMBL1126685, “Bronchodilator activity of xanthine derivatives substituted with functional groups at the 1- or 7-position” (J Med Chem, 1993)
